{"data": "Measurements of several laboratories", "target": "Ephrin type-A receptor 7 (EPHA7, Homo sapiens, UniProt Q15375)", "note": "Each line is one published result; the experiments were not run side by side."}
{"Structure (SMILES)": "c1cnn2ncc(-c3ccnc(N4CCC45COC5)n3)c2c1", "effect on": "binding", "tested at": "1 µM", "remaining binding": "93%"}
{"Structure (SMILES)": "C[C@@H]1CN(c2cc(-c3nn(C)c4ccc(OC5(C)CC5)cc34)ncn2)C[C@H](C)O1", "effect on": "cell-free assay", "technique": "competition with immobilised ligand", "tested at": "1 µM", "remaining binding": "99%"}
{"Structure (SMILES)": "O=C(NCCCN1CCOCC1)c1ccc(Nc2nccc(-c3cc4ccccc4s3)n2)cc1", "effect on": "binding", "technique": "competition with immobilised ligand", "tested at": "1 µM", "remaining binding": "100%"}
{"Structure (SMILES)": "CN(C)c1ncc(F)c(-c2cnn3ncccc23)n1", "effect on": "binding", "tested at": "1 µM", "remaining binding": "100%"}
{"Structure (SMILES)": "O=C(c1ccc(Nc2ncc(Cl)c(-c3ccc(Cl)s3)n2)cc1)N1CCC(N2CCCC2)CC1", "effect on": "binding", "technique": "competition with immobilised ligand", "tested at": "1 µM", "remaining binding": "56%"}
{"Structure (SMILES)": "CN(C)C(=O)Cn1cc(-c2nc([C@@](C)(c3ccc(-c4cnc(N)nc4)cc3)C3CC3)no2)cn1", "effect on": "cell-free assay", "technique": "competition with immobilised ligand", "tested at": "1 µM", "remaining binding": "98%"}
{"Structure (SMILES)": "COc1ncc2cc3ccccc3nc2c1C#N", "effect on": "cell-free assay", "technique": "competition with immobilised ligand", "tested at": "5 µM", "remaining binding": "95%"}
{"Structure (SMILES)": "Nc1ncc2c(n1)-c1c([nH]c3ccc(C#CC4CC4)cc13)CCCC2", "effect on": "binding", "technique": "competition with immobilised ligand", "tested at": "1 µM", "remaining binding": "100%"}
{"Structure (SMILES)": "CC1CCCN1c1nccc(-c2cnn3ncccc23)n1 (centres unmarked)", "effect on": "binding", "tested at": "1 µM", "remaining binding": "99%"}
{"Structure (SMILES)": "O=C1NC(c2ccccn2)Sc2ccccc21 (centres unmarked)", "effect on": "cell-free assay", "technique": "competition with immobilised ligand", "tested at": "1 µM", "remaining binding": "72%"}
{"Structure (SMILES)": "CN(CCCC(F)(F)F)c1nccc(-c2cnn3ncccc23)n1", "effect on": "binding", "tested at": "1 µM", "remaining binding": "96%"}
{"Structure (SMILES)": "O=C(NCC1CCOCC1)c1n[nH]cc1NC(=O)c1c(F)cccc1F", "effect on": "binding", "technique": "competition with immobilised ligand", "tested at": "1 µM", "remaining binding": "97%"}
{"Structure (SMILES)": "O=C(Nc1cnc(Oc2ccc(F)cc2)nc1)N1CCc2ncccc2[C@@H]1c1ccc(F)cc1", "effect on": "cell-free assay", "technique": "competition with immobilised ligand", "tested at": "1 µM", "remaining binding": "88%"}
{"Structure (SMILES)": "C[C@@H]1CCN(c2nccc(-c3cnn4ncccc34)n2)C1", "effect on": "binding", "tested at": "1 µM", "remaining binding": "84%"}
{"Structure (SMILES)": "Cn1cc(Cl)c2c(Oc3c(F)cc(Nc4cc(Cl)nc(N)n4)cc3F)ccnc21", "effect on": "cell-free assay", "technique": "competition with immobilised ligand", "tested at": "0.1 µM", "remaining binding": "96%"}
{"Structure (SMILES)": "N[C@H]1CCN(c2nccc(-c3cnn4ncccc34)n2)C1", "effect on": "binding", "tested at": "1 µM", "remaining binding": "100%"}
{"Structure (SMILES)": "COc1cnc(Nc2cccc(S(N)(=O)=O)c2)nc1N1CCN(c2ccccc2)C(=O)C1", "effect on": "binding", "technique": "competition with immobilised ligand", "tested at": "1 µM", "remaining binding": "100%"}
{"Structure (SMILES)": "O=C(c1ccc(Nc2ncc(Cl)c(-c3cc4ccccc4s3)n2)cc1)N1CCC(N2CCCC2)CC1", "effect on": "binding", "technique": "competition with immobilised ligand", "tested at": "1 µM", "remaining binding": "49%"}
{"Structure (SMILES)": "COc1cnc(Nc2cccc(S(N)(=O)=O)c2)nc1N1CCN(c2ccccc2)CC1", "effect on": "binding", "technique": "competition with immobilised ligand", "tested at": "1 µM", "remaining binding": "86%"}
{"Structure (SMILES)": "O=C(Nc1cccnn1)N1CCC(=Cc2cccc(Oc3ccc(C(F)(F)F)cn3)c2)CC1", "effect on": "cell-free assay", "technique": "competition with immobilised ligand", "tested at": "1 µM", "remaining binding": "95%"}
